The list is not random: actives were taken first. Their share in the collection is about 1%.
FXN GAA850 act = activators of GAA850 frataxin (FXN) promoter | HEK293 lucGAA850 FXN promoter luciferase reporter, 24 h; percent of 10 µM SAHA response | activation, % at 6 µM | 0.56% of 360,000 active;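 active means activation above the average of all compounds screened plus 3 SD, cutoff fixed separately per campaign, cut at about 7.5% in these data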;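 further: 0% = DMSO wells and 100% = 10 µM SAHA wells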
Xi reactivation = X-chromosome reactivation activator; 0.055% of 360,000 active; XiGFP mouse fibroblasts, % GFP-positive cells imaging, 3 d; cells co-treated with 5-aza-dC sensitizer; scaled so ellipticine positive control = 100%; activation, % at 7.58 µM;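 active means mean normalized replicate activation at least 10% and every replicate at or above 10%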;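 further: 0% = median of on-plate neutral control wells and 100% = ellipticine 6 µM median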
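System: SV40-immortalized XiGFP fibroblast cells, line 68-5-11 / Incubation: 3-day compound exposure, then 15 min fixation at room temperature / Compound: single concentration per compound, delivered by pin transfer / Buffer or medium: DMEM plus 5-aza-dC sensitizer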
GSIS activator = GLuc luminescence reporter in INS-1E cells, primary screen for activators of glucose-dependent secretion of insulin; activation, % at 16.6 µM; 0.61% of 370,000 active; INS-1E GLuc reporter insulin secretion, 2-3 h;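 active means lowest replicate activation of at least 40%, so every replicate reaches that level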;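 further: 0% = median of neutral control wells and 100% = median of IBMX positive control wells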
CaV13 ICDI inh = Disruptors of the CACNA1D IQ motif to Ca2+-dependent inactivation inhibitor domain association, primary screening, Förster resonance energy transfer in intact living … | inhibition, % at 12.3 µM | AID 743397 | 0.098% of 340,000 active | HEK cells, CFP/YFP FRET ICDI-IQ, plate reader, 10 min; percent FRET-ratio fall versus neutral wells;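 active means mean replicate inhibition of at least 30% and at least 1% of replicates passing that level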;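 further: 0% = median of the neutral control wells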
GAA30 counter = GAA30 FXN promoter activation counter-screen. shares compounds with FXN GAA850 act. HEK293 lucGAA30 FXN promoter luciferase, 24 h; DMSO = 0%, 5 µM ipriflavone = 100%. activation, % at 6 µM. 66% of 1,900 active;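 active means mean activation above the mean of solvent-only control wells plus 3 SD, cut at about 22% in these data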;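 further: counterscreen of GAA850 promoter hits where activity marks nonselective or luminescence artifacts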
GAA850 confirm = confirmation of GAA850 frataxin (FXN) promoter activators | shares compounds with FXN GAA850 act | HEK293 lucGAA850 FXN promoter luciferase reporter, 24 h; 100% = activation by SAHA | activation, % at 6 µM | 86% of 1,900 active | AID 588351;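 active means mean activation above a set limit taken from the primary screen, cut at about 8% in these data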;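 further: 0% = DMSO wells and 100% = 10 µM SAHA wells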
* hit, by the source's call.

For CCC(=O)N1C[C@H](C)[C@H](OC)CN(C)C(=O)c2cc(NC(=O)C3CCCCC3)ccc2OC[C@H]1C the results were Xi reactivation 0.1 and GSIS activator 6.9.
Screening CCNc1nc(NCC)nc(NC(N)=S)n1 returned FXN GAA850 act 4.5, Xi reactivation -0.1, GSIS activator -10.0 and CaV13 ICDI inh 2.0.
For COc1cccc(C(=O)Nc2cc3c(cc2Cl)OCCCO3)c1 the results were FXN GAA850 act 7.9*, Xi reactivation 0.1, GSIS activator 13.9, CaV13 ICDI inh -4.4, GAA30 counter 101.4* and GAA850 confirm 31.8*.
`COc1ccc2c3c(n(C)c2c1)[C@@H](CO)N(CC1CC1)CC31CN(C(=O)Nc2ccccc2)C1` gave Xi reactivation 0.2 and GSIS activator 1.3.
O=C1CCC(=O)N[C@@H](c2ccccc2)C/C=C\CCN1 was read as Xi reactivation 0.5 and GSIS activator 5.6.
CCOP(=O)(Nc1cccc2oc(=O)c3ccccc3c12)OCC was read as FXN GAA850 act 7.8*, Xi reactivation 0.1, CaV13 ICDI inh -5.0, GAA30 counter 25.2* and GAA850 confirm 17.5*.
Screening Cc1nc(Nc2ccccc2Cl)sc1C(=O)Nc1ccccc1 returned FXN GAA850 act 16.3*, Xi reactivation -0.1, GSIS activator -24.0, CaV13 ICDI inh -4.6, GAA30 counter 66.6* and GAA850 confirm 20.8*.
CN(/N=C/c1ccncc1)c1cnc2ccccc2n1 was read as FXN GAA850 act 9.6*, Xi reactivation 0.0, GSIS activator 9.6, CaV13 ICDI inh -2.4, GAA30 counter 104.8* and GAA850 confirm 29.2*.
Screening CS(=O)(=O)c1nc(-c2ccc(F)cc2)cc(C(F)(F)F)n1 returned FXN GAA850 act 39.3*, Xi reactivation -0.1, GSIS activator 2.7, CaV13 ICDI inh -26.7, GAA30 counter 23.5* and GAA850 confirm 70.9*.
`CC=Cc1ccc2n(c1=O)C[C@@H]1[C@@H](CO)[C@H](C(=O)NCC3CC3)N(CC3CCOCC3)[C@H]21` (mixture of isomers) gave Xi reactivation 0.2 and GSIS activator 5.5.
Screening CCc1nc2ccc(C(=O)NCCN3CCNC3=O)cn2c1N(CC)Cc1cccc(Br)c1 returned FXN GAA850 act 15.1*, Xi reactivation 0.0, GSIS activator 6.4, CaV13 ICDI inh -4.4, GAA30 counter 15.1 and GAA850 confirm 7.2.
`CO[C@@H](CN(C)C(=O)c1cnccn1)[C@@H](C)CN([C@H](C)CO)S(=O)(=O)c1ccc(C)cc1` gave Xi reactivation -0.1 and GSIS activator -0.7.
COc1ccccc1Oc1ccc(N/C=C/C(=O)c2ccco2)cc1 was read as FXN GAA850 act 11.9*, Xi reactivation 0.3, GSIS activator -18.7, CaV13 ICDI inh -8.8, GAA30 counter 82.8* and GAA850 confirm 33.9*.
`COc1ccc(C#Cc2ccc([C@H]3[C@H](CO)N4CCCCN(Cc5ccccc5F)C[C@@H]34)cc2)cc1` gave Xi reactivation 0.3 and GSIS activator 18.4.
Screening Cc1cc(Br)c2c(c1)/C(=C/C(=O)c1cccs1)C(=O)N2 returned FXN GAA850 act 9.7*, Xi reactivation 0.0, GSIS activator -6.5, CaV13 ICDI inh -6.5, GAA30 counter 17.0 and GAA850 confirm 22.3*.
`COc1cccc(/C=N/Nc2ccc([N+](=O)[O-])cc2)c1O` gave FXN GAA850 act 8.1*, Xi reactivation 0.0, GSIS activator -20.5, CaV13 ICDI inh -39.0, GAA30 counter 105.7* and GAA850 confirm 35.0*.
For CCS(=O)(=O)Nc1ccc2c(c1)C(=O)N(C)C[C@H](OC)[C@@H](C)CN(Cc1nccs1)[C@H](C)CO2 the results were Xi reactivation 0.4 and GSIS activator 2.9.
Screening CCOC(=O)[C@@H]1[C@H]2COc3ccc(Br)cc3[C@@H]2N2C(=O)N(c3cccc(Cl)c3)C(=O)[C@]12C returned FXN GAA850 act 1.1, Xi reactivation 0.2, GSIS activator 1.4 and CaV13 ICDI inh -8.9.
For O=C(C[C@@H]1C[C@@H]2c3cc(NC(=O)NC4CCCC4)ccc3O[C@@H]2[C@H](CO)O1)NCc1cccnc1 the results were Xi reactivation 0.0 and GSIS activator -6.5.
C[C@H]1COCc2cn(nn2)CC[C@@H](Cc2ccccc2)C(=O)N1 was read as Xi reactivation 0.1 and GSIS activator 1.1.
For Nc1c(C(=O)c2ccc(Br)cc2)oc2ccccc12 the results were FXN GAA850 act 7.7*, Xi reactivation -0.1, GSIS activator 3.2, CaV13 ICDI inh -2.9, GAA30 counter 92.9* and GAA850 confirm 34.3*.
COc1ccc(-c2cc(C(F)(F)F)nc(S(C)(=O)=O)n2)cc1 was read as FXN GAA850 act 4.9 and CaV13 ICDI inh -7.5.
Screening O=[N+]([O-])c1ccccc1N/N=C/c1cccc(O)c1O returned FXN GAA850 act 12.5*, Xi reactivation 0.2, GSIS activator 8.0, CaV13 ICDI inh -5.3, GAA30 counter 39.8* and GAA850 confirm 26.3*.
`CC[C@]12c3[nH]c4ccccc4c3CCN1C(=O)C(CC(=O)NCC13CC4CC(CC(C4)C1)C3)C[C@@H]2C(=O)N1CCN(C(=O)C2CC2)CC1` (some centres not stated) gave FXN GAA850 act 9.0*, Xi reactivation -0.1, GSIS activator -37.5, CaV13 ICDI inh -6.2, GAA30 counter -9.8 and GAA850 confirm 3.2.
Screening Cc1nn(Cc2ccccc2)c(C)c1NC(=O)CCCn1nc(C)c([N+](=O)[O-])c1C returned FXN GAA850 act 8.4*, Xi reactivation 2.8, GSIS activator -3.4, CaV13 ICDI inh -5.1, GAA30 counter 6.8 and GAA850 confirm 1.4.
`Nc1c(C(=O)c2ccccc2)oc2ccc([N+](=O)[O-])cc12` gave FXN GAA850 act 8.3*, Xi reactivation 0.0, GSIS activator -35.5, CaV13 ICDI inh -1.7, GAA30 counter 99.5* and GAA850 confirm 35.2*.
O=C(N/N=C/c1ccccn1)c1cc(-c2ccccc2)nc2ccccc12 was read as FXN GAA850 act 7.7*, Xi reactivation 0.0, GSIS activator 6.5, CaV13 ICDI inh -18.9, GAA30 counter -117.7 and GAA850 confirm -36.7.
Screening C[C@H]1CN([C@@H](C)CO)C(=O)c2cc(C#CC3CC3)cnc2O[C@@H]1CN(C)C(=O)c1ccccc1 returned Xi reactivation -0.7 and GSIS activator 7.6.
Screening Cc1cccc(NC(=O)Nc2ccc3c(c2)C(=O)N(C)[C@@H]2CC[C@H](CC(=O)NCc4ccccc4Cl)O[C@@H]2CO3)c1 returned Xi reactivation -0.1 and GSIS activator -5.0.

Screening data (PubChem)
